In ChEMBL document CHEMBL4689842, “EUbOPEN Chemogenomics Library wave 1” (2021):

Test system: U2OS
Assay: Multiplex assay against U2OS
Type: toxicity, cell-based
Details: human
Outline: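 On a CQ1 microscope at 37°C and 5% CO2, live cells were imaged after compound addition. They had been stained at seeding with Hoechst33342, BioTracker Green Microtubule Cytoskeleton Dye, MitoTracker Red and Annexin V Alexa Fluor 680. CellPathfinder machine-learning gating assigned cells to Hoechst high-intensity objects or normal cells, normal cells to healthy, pyknosed or fragmented nuclei, and pyknosed cells to mitotic or apoptotic. Tubulin, mitochondrial-mass and membrane-permeability phenotypes are per cents of healthy-nucleus cells.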

[1] = 12 h, 1 µM, compound concentration 1 uM, replicate 1
[2] = 12 h, 1 µM, compound concentration 1 uM, replicate 2
[3] = 12 h, 10 µM, compound concentration 10 uM, replicate 1
[4] = 12 h, 10 µM, compound concentration 10 uM, replicate 2
[5] = 24 h, 1 µM, compound concentration 1 uM, replicate 1
[6] = 24 h, 1 µM, compound concentration 1 uM, replicate 2
[7] = 24 h, 10 µM, compound concentration 10 uM, replicate 1
[8] = 24 h, 10 µM, compound concentration 10 uM, replicate 2
[9] = 48 h, 1 µM, compound concentration 1 uM, replicate 1
[10] = 48 h, 1 µM, compound concentration 1 uM, replicate 2
[11] = 48 h, 10 µM, compound concentration 10 uM, replicate 1
[12] = 48 h, 10 µM, compound concentration 10 uM, replicate 2

C=C1/C(=C\C=C2/CCC[C@]3(C)[C@@H]([C@H](C)/C=C/[C@H](C)C(C)C)CC[C@@H]23)C[C@@H](O)C[C@@H]1O [DOXERCALCIFEROL]
Population Apoptotic (%) [1]: 38%
Population Fragmented Nuclei (%) [1]: 9%
Population Healthy Nuclei (%) [1]: 82%
Population Hoechst High Intensity Objects (%) [1]: 6%
Population Membrane Permeable-Phenotype (%) [1]: 5%
Population Mitochondria Different-Phenotype (%) [1]: 11%
Population Mitotic Cells (%) [1]: 61%
Population Normal (%) [1]: 93%
Population Pyknosed Nuclei (%) [1]: 8%
Population Tubulin-Different-Phenotype (%) [1]: 17%
Total Cell Count [1]: 2
Population Apoptotic (%) [2]: 40%
Population Fragmented Nuclei (%) [2]: 1%
Population Healthy Nuclei (%) [2]: 90%
Population Hoechst High Intensity Objects (%) [2]: 1%
Population Mitochondria Different-Phenotype (%) [2]: 14%
Population Mitotic Cells (%) [2]: 60%
Population Normal (%) [2]: 98%
Population Tubulin-Different-Phenotype (%) [2]: 9%
Total Cell Count [2]: 111
Population Apoptotic (%) [3]: 36%
Population Fragmented Nuclei (%) [3]: 20%
Population Healthy Nuclei (%) [3]: 60%
Population Hoechst High Intensity Objects (%) [3]: 9%
Population Membrane Permeable-Phenotype (%) [3]: 8%
Population Mitochondria Different-Phenotype (%) [3]: 17%
Population Mitotic Cells (%) [3]: 63%
Population Normal (%) [3]: 90%
Population Pyknosed Nuclei (%) [3]: 19%
Population Tubulin-Different-Phenotype (%) [3]: 8%
Total Cell Count [3]: 160
Population Apoptotic (%) [4]: 0%
Population Fragmented Nuclei (%) [4]: 27%
Population Healthy Nuclei (%) [4]: 67%
Population Hoechst High Intensity Objects (%) [4]: 6%
Population Membrane Permeable-Phenotype (%) [4]: 2%
Population Mitochondria Different-Phenotype (%) [4]: 21%
Population Mitotic Cells (%) [4]: 100%
Population Normal (%) [4]: 93%
Population Pyknosed Nuclei (%) [4]: 5%
Population Tubulin-Different-Phenotype (%) [4]: 13%
Total Cell Count [4]: 61
Population Apoptotic (%) [5]: 7%
Population Fragmented Nuclei (%) [5]: 8%
Population Healthy Nuclei (%) [5]: 84%
Population Hoechst High Intensity Objects (%) [5]: 2%
Population Membrane Permeable-Phenotype (%) [5]: 3%
Population Mitochondria Different-Phenotype (%) [5]: 8%
Population Mitotic Cells (%) [5]: 92%
Population Normal (%) [5]: 97%
Population Pyknosed Nuclei (%) [5]: 6%
Population Tubulin-Different-Phenotype (%) [5]: 9%
Total Cell Count [5]: 1
Population Apoptotic (%) [6]: 42%
Population Fragmented Nuclei (%) [6]: 5%
Population Healthy Nuclei (%) [6]: 86%
Population Hoechst High Intensity Objects (%) [6]: 4%
Population Membrane Permeable-Phenotype (%) [6]: 4%
Population Mitochondria Different-Phenotype (%) [6]: 7%
Population Mitotic Cells (%) [6]: 57%
Population Normal (%) [6]: 95%
Population Pyknosed Nuclei (%) [6]: 8%
Population Tubulin-Different-Phenotype (%) [6]: 14%
Total Cell Count [6]: 157
Population Apoptotic (%) [7]: 56%
Population Fragmented Nuclei (%) [7]: 43%
Population Healthy Nuclei (%) [7]: 18%
Population Hoechst High Intensity Objects (%) [7]: 23%
Population Membrane Permeable-Phenotype (%) [7]: 11%
Population Mitochondria Different-Phenotype (%) [7]: 26%
Population Mitotic Cells (%) [7]: 43%
Population Normal (%) [7]: 76%
Population Pyknosed Nuclei (%) [7]: 37%
Population Tubulin-Different-Phenotype (%) [7]: 7%
Total Cell Count [7]: 197
Population Apoptotic (%) [8]: 33%
Population Fragmented Nuclei (%) [8]: 25%
Population Healthy Nuclei (%) [8]: 70%
Population Hoechst High Intensity Objects (%) [8]: 3%
Population Membrane Permeable-Phenotype (%) [8]: 1%
Population Mitochondria Different-Phenotype (%) [8]: 16%
Population Mitotic Cells (%) [8]: 66%
Population Normal (%) [8]: 96%
Population Pyknosed Nuclei (%) [8]: 4%
Population Tubulin-Different-Phenotype (%) [8]: 13%
Total Cell Count [8]: 83
Population Apoptotic (%) [9]: 21%
Population Fragmented Nuclei (%) [9]: 4%
Population Healthy Nuclei (%) [9]: 89%
Population Hoechst High Intensity Objects (%) [9]: 2%
Population Membrane Permeable-Phenotype (%) [9]: 2%
Population Mitochondria Different-Phenotype (%) [9]: 13%
Population Mitotic Cells (%) [9]: 78%
Population Normal (%) [9]: 97%
Population Pyknosed Nuclei (%) [9]: 6%
Population Tubulin-Different-Phenotype (%) [9]: 10%
Total Cell Count [9]: 5
Population Apoptotic (%) [10]: 42%
Population Healthy Nuclei (%) [10]: 90%
Population Hoechst High Intensity Objects (%) [10]: 1%
Population Membrane Permeable-Phenotype (%) [10]: 0%
Population Mitotic Cells (%) [10]: 57%
Population Normal (%) [10]: 98%
Population Pyknosed Nuclei (%) [10]: 5%
Population Tubulin-Different-Phenotype (%) [10]: 11%
Total Cell Count [10]: 235
Population Apoptotic (%) [11]: 47%
Population Fragmented Nuclei (%) [11]: 53%
Population Healthy Nuclei (%) [11]: 16%
Population Hoechst High Intensity Objects (%) [11]: 18%
Population Membrane Permeable-Phenotype (%) [11]: 25%
Population Mitochondria Different-Phenotype (%) [11]: 29%
Population Mitotic Cells (%) [11]: 52%
Population Normal (%) [11]: 81%
Population Pyknosed Nuclei (%) [11]: 30%
Population Tubulin-Different-Phenotype (%) [11]: 25%
Total Cell Count [11]: 316
Population Apoptotic (%) [12]: 22%
Population Fragmented Nuclei (%) [12]: 12%
Population Healthy Nuclei (%) [12]: 79%
Population Hoechst High Intensity Objects (%) [12]: 3%
Population Membrane Permeable-Phenotype (%) [12]: 2%
Population Mitochondria Different-Phenotype (%) [12]: 22%
Population Mitotic Cells (%) [12]: 77%
Population Normal (%) [12]: 96%
Population Pyknosed Nuclei (%) [12]: 8%
Population Tubulin-Different-Phenotype (%) [12]: 28%
Total Cell Count [12]: 127
